Data as given in ChEMBL document CHEMBL1649383, “Mode of action of epoxyphomalins A and B and characterization of related metabolites from the marine-derived fungus Paraconiothyrium sp” (J Nat Prod, 2010).
In brackets after ≈: the same amount, converted by molar mass.

How the values were obtained:
SF-268 [1] = experiment: Cytotoxicity against human SF268 cells at 0.01 ug/ml relative to control; format: functional
[2] = Cytotoxicity against human LXFA 289L cells; format: functional, cell-based
In short: (§1)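 Monolayer cell survival and proliferation assay run across a panel of 36 human tumour cell lines; IC50 values determined.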

[3] = Cytotoxicity against human LXFA 629L cells; format: functional, cell-based; in short: as §1
NCI-H460 = experiment: Cytotoxicity against human H460 cells; format: functional, cell-based
In short: (§2)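 Monolayer cell survival and proliferation assay, run within a panel of 36 human tumor cell lines; IC50 determined per cell line.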

[4] = Cytotoxicity against human MAXF 401NL cells; format: functional, cell-based; in short: as §1
[5] = Cytotoxicity against human MEXF 462NL cells; format: functional, cell-based
In short: (§3)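 Monolayer cell survival and proliferation assay run across a panel of 36 human tumor cell lines, with IC50 determined from the resulting growth data.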

[6] = Cytotoxicity against human OVXF 899L cells; format: functional, cell-based; in short: as §3
[7] = Cytotoxicity against human PAXF 1657L cells; format: functional, cell-based; in short: as §3
PANC-1 [8] = experiment: Cytotoxicity against human PANC1 cells; format: functional, cell-based; in short: as §3
DU-145 [9] = experiment: Cytotoxicity against human DU145 cells; format: functional, cell-based; in short: as §2
[10] = Cytotoxicity against human RXF 1781L cells; format: functional, cell-based; in short: as §3
[11] = Cytotoxicity against human RXF 486L cells; format: functional, cell-based; in short: as §3
[12] = Cytotoxicity against human CNXF 498NL cells at 0.001 ug/ml relative to control; format: functional
[13] = Cytotoxicity against human LXFL 1121L cells at 0.001 ug/ml relative to control; format: functional
[14] = Cytotoxicity against human LXFA 526L cells at 0.001 ug/ml relative to control; format: functional
[15] = Cytotoxicity against human LXFL 529L cells at 0.001 ug/ml relative to control; format: functional
[16] = Cytotoxicity against human LXFA 629L cells at 0.001 ug/ml relative to control; format: functional
[17] = Cytotoxicity against human MAXF 401NL cells at 0.001 ug/ml relative to control; format: functional
MCF7 [18] = experiment: Cytotoxicity against human MCF7 cells at 0.001 ug/ml relative to control; format: functional
[19] = Cytotoxicity against human MEXF 514L cells at 0.001 ug/ml relative to control; format: functional
PANC-1 [20] = experiment: Cytotoxicity against human PANC1 cells at 0.001 ug/ml relative to control; format: functional
LNCaP [21] = experiment: Cytotoxicity against human LNCAP cells at 0.001 ug/ml relative to control; format: functional
[22] = Cytotoxicity against human RXF 393NL cells at 0.001 ug/ml relative to control; format: functional
[23] = Cytotoxicity against human RXF 486L cells at 0.001 ug/ml relative to control; format: functional
[24] = Cytotoxicity against human LXFA 526L cells at 0.01 ug/ml relative to control; format: functional
[25] = Cytotoxicity against human MEXF 394NL cells at 0.01 ug/ml relative to control; format: functional
[26] = Cytotoxicity against human MEXF 514L cells at 0.01 ug/ml relative to control; format: functional
[27] = Cytotoxicity against human OVXF 899L cells at 0.01 ug/ml relative to control; format: functional
OVCAR-3 = experiment: Cytotoxicity against human OVCAR3 cells at 0.01 ug/ml relative to control; format: functional
[28] = Cytotoxicity against human PAXF 1657L cells at 0.01 ug/ml relative to control; format: functional
DU-145 [29] = experiment: Cytotoxicity against human DU145 cells at 0.01 ug/ml relative to control; format: functional
[30] = Cytotoxicity against human RXF 393NL cells at 0.01 ug/ml relative to control; format: functional
SF-268 [31] = experiment: Cytotoxicity against human SF268 cells at 0.1 ug/ml relative to control; format: functional
[32] = Cytotoxicity against human LXFA 629L cells at 0.1 ug/ml relative to control; format: functional
MCF7 [33] = experiment: Cytotoxicity against human MCF7 cells at 0.1 ug/ml relative to control; format: functional
[34] = Cytotoxicity against human MEXF 514L cells at 0.1 ug/ml relative to control; format: functional
[35] = Cytotoxicity against human RXF 486L cells at 0.1 ug/ml relative to control; format: functional
[36] = Cytotoxicity against human UXF 1138L cells at 0.1 ug/ml relative to control; format: functional
HT-29 = experiment: Cytotoxicity against human HT-29 cells at 1 ug/ml relative to control; format: functional
[37] = Cytotoxicity against human MAXF 401NL cells at 1 ug/ml relative to control; format: functional
[38] = Cytotoxicity against human MEXF 514L cells at 1 ug/ml relative to control; format: functional
[39] = Cytotoxicity against human OVXF 899L cells at 1 ug/ml relative to control; format: functional
[40] = Cytotoxicity against human PAXF 1657L cells at 1 ug/ml relative to control; format: functional
[41] = Cytotoxicity against human PXF 1752L cells at 1 ug/ml relative to control; format: functional
[42] = Cytotoxicity against human UXF 1138L cells at 1 ug/ml relative to control; format: functional
T-24 = experiment: Cytotoxicity against human T24 cells at 10 ug/ml relative to control; format: functional
HCT-116 = experiment: Cytotoxicity against human HCT116 cells at 10 ug/ml relative to control; format: functional
[43] = Cytotoxicity against human LXFA 289L cells at 10 ug/ml relative to control; format: functional
MCF7 [44] = experiment: Cytotoxicity against human MCF7 cells at 10 ug/ml relative to control; format: functional
[45] = Cytotoxicity against human MEXF 276L cells at 10 ug/ml relative to control; format: functional, MEXF276L
[46] = Cytotoxicity against human MEXF 462NL cells at 10 ug/ml relative to control; format: functional
[47] = Cytotoxicity against human MEXF 514L cells at 10 ug/ml relative to control; format: functional
LNCaP [48] = experiment: Cytotoxicity against human LNCAP cells at 10 ug/ml relative to control; format: functional
[49] = Cytotoxicity against human RXF 486L cells at 10 ug/ml relative to control; format: functional

C=C1[C@@H](O)[C@H]2O[C@@]2(C[C@H]2C(C)=CC[C@H]3C(C)(C)CCC[C@]23C)[C@@H](O)[C@H]1O [EPOXYPHOLAMIN D]
Activity (SF-268 [1]): 97%
IC50 [2]: 18.5 µM
IC70 [2]: 13.9 µg/mL (≈ 38.3 µM)
IC90 [2]: 28.9 µg/mL (≈ 79.6 µM)
IC50 [3]: 3.2 µM
IC70 [3]: 3.08 µg/mL (≈ 8.51 µM)
IC90 [3]: 8.22 µg/mL (≈ 22.7 µM)
IC50 (NCI-H460): 7.48 µM
IC70 (NCI-H460): 4.73 µg/mL (≈ 13 µM)
IC90 (NCI-H460): 8.23 µg/mL (≈ 22.7 µM)
IC50 [4]: 2.57 µM
IC70 [4]: 3.16 µg/mL (≈ 8.72 µM)
IC90 [4]: 11.4 µg/mL (≈ 31.3 µM)
IC50 [5]: 5.79 µM
IC70 [5]: 4.77 µg/mL (≈ 13.2 µM)
IC90 [5]: 10.9 µg/mL (≈ 30 µM)
IC50 [6]: 8.19 µM
IC70 [6]: 5.62 µg/mL (≈ 15.5 µM)
IC90 [6]: 10.7 µg/mL (≈ 29.4 µM)
IC50 [7]: 6.32 µM
IC70 [7]: 4.7 µg/mL (≈ 13 µM)
IC90 [7]: 9.65 µg/mL (≈ 26.6 µM)
IC50 (PANC-1 [8]): 5.43 µM
IC70 (PANC-1 [8]): 4.2 µg/mL (≈ 11.6 µM)
IC90 (PANC-1 [8]): 8.93 µg/mL (≈ 24.6 µM)
IC50 (DU-145 [9]): 8.99 µM
IC70 (DU-145 [9]): 5.88 µg/mL (≈ 16.2 µM)
IC90 (DU-145 [9]): 10.6 µg/mL (≈ 29.3 µM)
IC50 [10]: 11.8 µM
IC70 [10]: 7.69 µg/mL (≈ 21.2 µM)
IC90 [10]: 13.8 µg/mL (≈ 38 µM)
IC50 [11]: 7.67 µM
IC70 [11]: 5.27 µg/mL (≈ 14.5 µM)
IC90 [11]: 10 µg/mL (≈ 27.6 µM)
Activity [12]: 102%
Activity [13]: 116%
Activity [14]: 109%
Activity [15]: 99%
Activity [16]: 96%
Activity [17]: 106%
Activity (MCF7 [18]): 91%
Activity [19]: 119%
Activity (PANC-1 [20]): 90%
Activity (LNCaP [21]): 82%
Activity [22]: 98%
Activity [23]: 95%
Activity [24]: 104%
Activity [25]: 85%
Activity [26]: 123%
Activity [27]: 104%
Activity (OVCAR-3): 98%
Activity [28]: 103%
Activity (DU-145 [29]): 76%
Activity [30]: 126%
Activity (SF-268 [31]): 82%
Activity [32]: 81%
Activity (MCF7 [33]): 96%
Activity [34]: 142%
Activity [35]: 97%
Activity [36]: 99%
Activity (HT-29): 121%
Activity [37]: 48%
Activity [38]: 115%
Activity [39]: 84%
Activity [40]: 73%
Activity [41]: 46%
Activity [42]: 72%
Activity (T-24): 7%
Activity (HCT-116): 4%
Activity [43]: 39%
Activity (MCF7 [44]): 5%
Activity [45]: 20%
Activity [46]: 12%
Activity [47]: 11%
Activity (LNCaP [48]): 27%
Activity [49]: 10%
